According to paper PMC7127590 (European Journal of Medicinal Chemistry, 2010):
≈ marks a conversion by molar mass, not a printed value. Entries after “also recorded” stand apart in the source; their conditions may differ. Like-named read-outs stand apart in the source and are kept apart here.

Columns and labels:
Assay type in all cases: cell-based
[1] = test system: HeLa cells; test: cytotoxicity in uninfected HeLa cells; conditions: HeLa cell cultures, microscopically detectable alteration of cell morphology
How it was run: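 Uninfected HeLa cells were treated with serial dilutions of test compound, run in parallel with the CPE-reduction antiviral assay. Minimum cytotoxic concentration was the lowest concentration causing microscopically detectable alteration of normal cell morphology. CC50 was the 50% cytotoxic concentration, measured as cell viability by the colorimetric formazan-based MTS assay.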

[2] = test system: Bacillus subtilis; test: MIC by tube dilution, B. subtilis; conditions: 24 h, read-out: pMICbs (Eq. (2)) Obs.
How it was run: (§1)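 Tube-dilution MIC. Test compound was dissolved in DMSO at 100 μg/mL, then serially diluted in double-strength nutrient broth (I.P.). Tubes were incubated at 37 °C for 24 h. MIC was the lowest concentration that inhibited microbial growth. MIC values were converted to pMIC for QSAR.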

[3] = test system: Staphylococcus aureus; test: MIC by tube dilution, S. aureus; conditions: 24 h, read-out: pMICsa (Eq. (1)) Obs.
How it was run: as §1

[4] = test system: Escherichia coli; test: MIC by tube dilution, E. coli; conditions: 24 h, read-out: pMICec (Eq. (3)) Obs.
How it was run: as §1

[5] = test system: S. aureus, B. subtilis, E. coli, C. albicans and A. niger; test: average antimicrobial activity
How it was run: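 Tube-dilution MIC with test compound dissolved in DMSO at 100 μg/mL. Bacteria grew in double-strength nutrient broth at 37 °C for 24 h. C. albicans grew in Sabouraud dextrose broth at 37 °C for 48 h, and A. niger in the same broth at 25 °C for 7 days. MIC was the lowest growth-inhibiting concentration, converted to pMIC. pMICam = mean of the five pMIC values.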

[6] = test system: Candida albicans; test: MIC by tube dilution, C. albicans; conditions: 48 h
[7] = test system: Vesicular stomatitis virus
[8] = test system: B. subtilis; test: MBC determination, B. subtilis; conditions: static when MBC 3-fold higher than MIC
How it was run: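 100 μL of culture from each tube that stayed clear in the MIC test was subcultured on fresh medium. MBC was the lowest compound concentration producing a 99.9% end-point reduction.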

[9] = read-out: pMICam (Eq. (9)) Obs.
[10] = read-out: pMICam MLR (Eq. (10)) Obs.
[11] = read-out: pMICca (Eq. (4)) Obs.

| SMILES | Cytotoxicity Minimum cytotoxic conc. [1] | MIC [2] [µM] | MIC [3] [µM] | MIC [4] [µM] | MIC [5, 9] [µM] | MIC [5, 10] [µM] | MIC [6, 11] [µM] | antiviral activity against Vesicular stomatitis virus (VSV), in words [7] | MIC ([6]; read-out: pMICca) [µM] | bacteriostatic/bactericidal action against B. subtilis [8] |
| --- | --- | --- | --- | --- | --- | --- | --- | --- | --- | --- |
| Nc1ncnc2c1ncn2C[C@H](O)CO [(S)-DHPA, reference compound] | >250 µM |  |  |  |  |  |  |  |  |  |
| CCCCCCCCCCCC(=O)N/N=C/c1ccccc1 [Compound 1] |  | 50.1 (≈ 15.2 µg/mL) | 41.7 (≈ 12.6 µg/mL) | 41.7 (≈ 12.6 µg/mL) | 50.1 (≈ 15.2 µg/mL) | 50.1 (≈ 15.2 µg/mL) | 61.7 (≈ 18.6 µg/mL) |  |  |  |
| CCCCCCCCCCCCCC(=O)N/N=C/c1ccccc1 [Compound 2] |  | 38 (≈ 12.6 µg/mL) | 38 (≈ 12.6 µg/mL) | 43.7 (≈ 14.4 µg/mL) | 45.7 (≈ 15.1 µg/mL) | 45.7 (≈ 15.1 µg/mL) | 57.5 (≈ 19 µg/mL) |  |  |  |
| CCCCCCCCCCCCCCCC(=O)N/N=C/c1ccccc1 [Compound 3] |  | 34.7 (≈ 12.4 µg/mL) | 34.7 (≈ 12.4 µg/mL) | 31.6 (≈ 11.3 µg/mL) | 38.9 (≈ 13.9 µg/mL) | 38.9 (≈ 13.9 µg/mL) | 17.4 (≈ 6.23 µg/mL) |  |  |  |
| CCCCCCCCCCCCCCCCCC(=O)N/N=C/c1ccccc1 [Compound 4] |  | 32.4 (≈ 12.5 µg/mL) | 32.4 (≈ 12.5 µg/mL) | 16.2 (≈ 6.27 µg/mL) | 24.5 (≈ 9.49 µg/mL) | 24.5 (≈ 9.49 µg/mL) | 8.13 (≈ 3.14 µg/mL) |  |  |  |
| C/C=C/C=C/C(=O)N/N=C/c1ccccc1 [Compound 5] |  | 58.9 (≈ 12.6 µg/mL) | 58.9 (≈ 12.6 µg/mL) | 58.9 (≈ 12.6 µg/mL) | 58.9 (≈ 12.6 µg/mL) | 58.9 (≈ 12.6 µg/mL) | 117 (≈ 25.2 µg/mL) |  |  |  |
| O=C(/C=C/c1ccccc1)N/N=C/c1ccccc1 [Compound 6] |  | 50.1 (≈ 12.5 µg/mL) | 50.1 (≈ 12.5 µg/mL) | 50.1 (≈ 12.5 µg/mL) | 33.1 (≈ 8.29 µg/mL) | 33.1 (≈ 8.29 µg/mL) | 12.6 (≈ 3.15 µg/mL) |  |  |  |
| Cc1cccc(C(=O)N/N=C/c2ccccc2)c1 [Compound 7] |  | 52.5 (≈ 12.5 µg/mL) | 52.5 (≈ 12.5 µg/mL) | 52.5 (≈ 12.5 µg/mL) | 34.7 (≈ 8.26 µg/mL) | 34.7 (≈ 8.26 µg/mL) | 13.2 (≈ 3.14 µg/mL) |  |  |  |
| Cc1ccc(C(=O)N/N=C/c2ccccc2)cc1 [Compound 8] |  | 52.5 (≈ 12.5 µg/mL) | 52.5 (≈ 12.5 µg/mL) | 52.5 (≈ 12.5 µg/mL) | 38.9 (≈ 9.27 µg/mL) | 38.9 (≈ 9.27 µg/mL) | 45.7 (≈ 10.9 µg/mL) |  |  |  |
| COc1cc(OC)cc(C(=O)N/N=C/c2ccccc2)c1 [Compound 9] | 100 µg/mL | 43.7 (≈ 12.4 µg/mL) | 43.7 (≈ 12.4 µg/mL) | 43.7 (≈ 12.4 µg/mL) | 28.8 (≈ 8.2 µg/mL) | 28.8 (≈ 8.2 µg/mL) | 11 (≈ 3.12 µg/mL) | active; also recorded: antiviral potential |  |  |
| O=C(N/N=C/c1ccccc1)c1cc([N+](=O)[O-])cc([N+](=O)[O-])c1 [Compound 10] |  | 39.8 (≈ 12.5 µg/mL) | 39.8 (≈ 12.5 µg/mL) | 39.8 (≈ 12.5 µg/mL) | 30.2 (≈ 9.49 µg/mL) | 30.2 (≈ 9.49 µg/mL) | 20 (≈ 6.27 µg/mL) |  | 20 (≈ 6.27 µg/mL) |  |
| CCCCCCCCCCCC(=O)N/N=C/c1ccccc1Cl [Compound 11] |  | 37.2 (≈ 12.5 µg/mL) | 37.2 (≈ 12.5 µg/mL) | 15.8 (≈ 5.34 µg/mL) | 27.5 (≈ 9.28 µg/mL) | 27.5 (≈ 9.28 µg/mL) | 18.6 (≈ 6.27 µg/mL) |  |  |  |
| CCCCCCCCCCCCCC(=O)N/N=C/c1ccccc1Cl [Compound 12] |  | 33.9 (≈ 12.4 µg/mL) | 33.9 (≈ 12.4 µg/mL) | 33.9 (≈ 12.4 µg/mL) | 46.8 (≈ 17.1 µg/mL) | 46.8 (≈ 17.1 µg/mL) | 75.9 (≈ 27.7 µg/mL) |  |  |  |
| CCCCCCCCCCCCCCCC(=O)N/N=C/c1ccccc1Cl [Compound 13] |  | 32.4 (≈ 12.7 µg/mL) | 31.6 (≈ 12.4 µg/mL) | 31.6 (≈ 12.4 µg/mL) | 26.9 (≈ 10.6 µg/mL) | 26.9 (≈ 10.6 µg/mL) | 7.94 (≈ 3.12 µg/mL) |  |  | active bactericidal agents |
| CCCCCCCCCCCCCCCCCC(=O)N/N=C/c1ccccc1Cl [Compound 14] |  | 29.5 (≈ 12.4 µg/mL) | 29.5 (≈ 12.4 µg/mL) | 29.5 (≈ 12.4 µg/mL) | 28.8 (≈ 12.1 µg/mL) | 28.8 (≈ 12.1 µg/mL) | 14.8 (≈ 6.23 µg/mL) |  |  | active bactericidal agents |
| C/C=C/C=C/C(=O)N/N=C/c1ccccc1Cl [Compound 15] |  | 50.1 (≈ 12.5 µg/mL) | 50.1 (≈ 12.5 µg/mL) | 50.1 (≈ 12.5 µg/mL) | 39.8 (≈ 9.9 µg/mL) | 39.8 (≈ 9.9 µg/mL) | 25.1 (≈ 6.25 µg/mL) |  |  |  |
| O=C(/C=C/c1ccccc1)N/N=C/c1ccccc1Cl [Compound 16] |  | 43.7 (≈ 12.4 µg/mL) | 43.7 (≈ 12.4 µg/mL) | 43.7 (≈ 12.4 µg/mL) | 30.2 (≈ 8.6 µg/mL) | 30.2 (≈ 8.6 µg/mL) | 17.4 (≈ 4.95 µg/mL) |  | 17.4 (≈ 4.95 µg/mL) |  |
| Cc1cccc(C(=O)N/N=C/c2ccccc2Cl)c1 [Compound 17] |  | 45.7 (≈ 12.5 µg/mL) | 45.7 (≈ 12.5 µg/mL) | 45.7 (≈ 12.5 µg/mL) | 42.7 (≈ 11.6 µg/mL) | 42.7 (≈ 11.6 µg/mL) | 45.7 (≈ 12.5 µg/mL) |  |  |  |
| Cc1ccc(C(=O)N/N=C/c2ccccc2Cl)cc1 [Compound 18] |  | 45.7 (≈ 12.5 µg/mL) | 45.7 (≈ 12.5 µg/mL) | 45.7 (≈ 12.5 µg/mL) | 35.5 (≈ 9.68 µg/mL) | 35.5 (≈ 9.68 µg/mL) | 24.5 (≈ 6.69 µg/mL) |  | 24.5 (≈ 6.69 µg/mL) |  |
| COc1cc(OC)cc(C(=O)N/N=C/c2ccccc2Cl)c1 [Compound 19] | 100 µg/mL | 38.9 (≈ 12.4 µg/mL) | 38.9 (≈ 12.4 µg/mL) | 38.9 (≈ 12.4 µg/mL) | 27.5 (≈ 8.78 µg/mL) | 27.5 (≈ 8.78 µg/mL) | 9.77 (≈ 3.12 µg/mL) | active; also recorded: antiviral potential |  |  |
| O=C(N/N=C/c1ccccc1Cl)c1cc([N+](=O)[O-])cc([N+](=O)[O-])c1 [Compound 20] |  | 35.5 (≈ 12.4 µg/mL) | 35.5 (≈ 12.4 µg/mL) | 35.5 (≈ 12.4 µg/mL) | 25.1 (≈ 8.76 µg/mL) | 25.1 (≈ 8.76 µg/mL) | 8.91 (≈ 3.11 µg/mL) |  |  |  |
| NC(=O)c1ncn([C@@H]2O[C@H](CO)[C@@H](O)[C@H]2O)n1 [Ribavirin, reference compound] | >250 µM |  |  |  |  |  |  |  |  |  |
